# Only some compounds are listed: those with a hit (about 3.1% of all), similar ones and a draw of the others.
# EWS-Fli block = EWS/Fli transcriptional activity inhibition | A673 NR0B1-luciferase reporter, viability-normalised | inhibition, % at 12.6 µM | 0.67% of 350,000 active;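 active = mean inhibition of at least 50% after viability correction, with every replicate also passing that limit; inconclusive = mean reaches 50% but only one of two replicates passes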;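 note: firefly luciferase signal divided by Alamar Blue viability fluorescence both relative to DMSO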
# PAX8 inh HTS = PAX8 transcriptional activity inhibition; RMG-I TPO-luciferase reporter, SteadyGlo, 24 h; inhibition, % at 12.6 µM; 1.2% of 360,000 active;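 active = mean replicate inhibition at least 60% with every replicate also reaching 60%; inconclusive = only one of the two criteria is met; inactive = mean below 60% and not all replicates reaching 60%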;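 note: luciferase light reporting Pax8 driven TPO promoter activity; plate controls were median of neutral control wells for no effect and mitoxantrone controls for full effect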
# FGF22 binding = binders of recombinant human FGF22 by thermal shift; activity (Tm shift, normalised), % at 9.99 µM; SYPRO orange fluorescence; percent of sucrose octasulfate shift, DMSO zero; 1.5% of 340,000 active;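 active = mean Tm shift, scaled 0 neutral to 100 positive control, at about 1.3% or above, every replicate too, limit read from the data; inconclusive = no clear call, values can overlap the other calls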
# Target sequence (Q9HCT0 whole entry, looked up): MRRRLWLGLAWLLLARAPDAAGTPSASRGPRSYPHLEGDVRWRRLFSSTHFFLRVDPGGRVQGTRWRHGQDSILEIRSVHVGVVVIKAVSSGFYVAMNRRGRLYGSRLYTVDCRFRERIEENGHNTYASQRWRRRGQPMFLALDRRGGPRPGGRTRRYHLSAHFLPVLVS
# Env fusion inh = HIV envelope-mediated fusion inhibition | HeLa-JRFL Env/CEM21 cell fusion, luciferase | inhibition, % at 12.3 µM | 1.1% of 360,000 active;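 active = mean replicate inhibition score of at least 50 and every replicate individually at or above 50; inconclusive = only one of the two criteria met; inactive = mean below 50 and not all replicates reaching 50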;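 note: 0% = plate neutral controls and 100% = maraviroc near 300 nM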
# FN deposit inh = fibronectin deposition inhibition; inhibition, % at 12.6 µM; AH1F fibroblasts, Alexa488-fibronectin deposition fluorescence, overnight; 0.086% of 350,000 active;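 active = mean inhibition across replicates of 30% or more, regardless of how many single replicates reach that level; inconclusive = mean under 30% yet at least half of replicates reach 30%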;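 note: positive control wells lacked labelled fibronectin entirely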
#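 Assay system: AH1F fibroblasts / Quantity: 10000 cells per well / Medium: DMEM plus 2% serum, read in PBS / Reagent: labelled fibronectin 24 nM / Dosing: single dose, pinned / Times: 1 h cell attachment, overnight exposure to compound and label / Signal: fluorescence, ex 485 nm, em 525 nm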
# PGC1a acetyl inh = lowers PGC1a acetylation signal in U2OS cells | 0.17% of 350,000 active | AlphaScreen anti-acetyl-lysine; with virally co-expressed GCN5 acetyltransferase | AID 651687 | inhibition, % at 15.6 µM;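 active = every replicate shows inhibition of at least 40%; inconclusive = mean inhibition at least 40% but some replicate below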;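 note: 0% = neutral control wells and 100% = positive control wells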
# * hit, by the source's call; ? = inconclusive; / = no result shown; [ ] = dose if it differs, or a comment.
SMILES,EWS-Fli block,PAX8 inh HTS,FGF22 binding,Env fusion inh,FN deposit inh,PGC1a acetyl inh
Cc1ccc(C(=O)Nc2nc3ccccc3[nH]2)cc1,77.5*,80.6*,0.0,-77.0,5.0,2.8
COC(=O)c1cc(NC(C)=O)ccc1N1CCOCC1,5.8,19.0,43.0*,6.0,3.8,/
COc1ccc(S(=O)(=O)N2CC[C@H]3[C@@H](CO)N(C)c4ccc(-c5ccc(F)cc5)cc4[C@H]32)cc1,-8.7,-0.7,0.0,/,7.7,-1.0
O=C1C=C(c2ccc(F)cc2OCc2ccccc2)C[C@@H](c2ccc3c(c2)OCO3)C1,18.5,17.5,0.1,32.4,-2.5,-0.5
CCn1c(SCC(=O)NCc2ccccc2)nc2ccccc2c1=O,3.6,/,0.1,/,/,/
O=C(Cc1c(Cl)cccc1Cl)Nc1ccncc1Cl,16.2,-4.1,0.0,61.2*,/,/
CO[C@@H]1CN(C)C(=O)c2ccc(NS(C)(=O)=O)cc2OC[C@@H](C)N(CC2CCOCC2)C[C@@H]1C,4.9,/,0.2,4.8[16.7 µM],-15.2,-3.0
CCOc1ccc(C(C)NC(=S)NCc2ccc(Cl)cc2)cc1 (stereo unspecified),2.6,18.6,43.3*,2.9,13.8,/
COc1ccc(OC)c2sc(N(CCN(C)C)C(=O)/C=C/c3cccs3)nc12,/,78.9*,-0.1,23.3,-7.0,/
COc1ccc(C[C@H]2CCn3cc(nn3)COC[C@H](C(C)C)NC2=O)cc1,-0.5,-2.1,-0.3,-8.5[16.7 µM],10.4,/
COc1ccc(S(=O)(=O)N(C)C[C@@H]2Oc3c(NC(=O)Nc4c(C)noc4C)cccc3C(=O)N([C@H](C)CO)C[C@H]2C)cc1,-10.1,/,/,-14.9[16.7 µM],-10.5,-2.9
C[C@H]1CN([C@@H](C)CO)C(=O)c2cc(NS(=O)(=O)c3ccc(Cl)cc3)ccc2O[C@H]1CN(C)S(=O)(=O)c1cn(C)cn1,3.1,/,-0.1,/,/,-0.2
CCC(C)N(C(=O)COC(=O)c1cc([N+](=O)[O-])ccc1N)C1CCS(=O)(=O)C1 (stereo unspecified),/,9.6,0.0,70.5*,/,-0.4
N#Cc1c(-c2ccc3c(c2)OCO3)cc[nH]c1=O,/,/,/,/,/,-6.2
C[C@@H]1CN([C@H](C)CO)C(=O)c2cc(C#CC3(O)CCCC3)cnc2O[C@@H]1CN(C)Cc1ccccn1,2.9,-8.6,0.4,/,/,2.6
CC(C)C#Cc1cnc2c(c1)C(=O)N([C@@H](C)CO)C[C@@H](C)[C@H](CN(C)Cc1ccccc1)O2,12.6,/,0.5,8.0[16.7 µM],4.3,-0.5
CCCNC(=O)Nc1ccc2c(c1)OC[C@H](C)N(Cc1ccc(-c3ccccn3)cc1)C[C@@H](C)[C@H](OC)CN(C)C2=O,6.7,11.2,-0.1,/,-5.6,-0.5
Cc1noc(C)c1COc1ccc(CC(=O)NCc2ccccc2)cc1,38.8,24.5,0.1,-344.3,4.3,0.7
COC(=O)C[C@@H]1C[C@H]2c3cc(NS(=O)(=O)c4cccc(OC)c4)ccc3O[C@H]2[C@@H](CO)O1,-4.6,6.8,-0.2,59.6*[16.7 µM],/,-7.0
O=C(C#Cc1ccccc1)c1ccco1,64.0*,123.7*,0.1,2.5,-10.2,/
C[C@@H]1CN([C@H](C)CO)C(=O)c2cc(NS(=O)(=O)c3ccc(Cl)cc3)ccc2O[C@@H](C)CCCCO[C@H]1CN(C)Cc1ccc(C(F)(F)F)cc1,61.9*,99.3*,-0.5,34.6[16.7 µM],17.0,7.3
COc1cc(-c2cnc3c(NC=O)cc(-c4ccsc4)cn23)cc(OC)c1OC,56.0*,/,-0.3,-94.1,-0.6,0.5
O=C(O)CCCCCCCCc1cn(Cc2ccc(C(=O)c3ccccc3)cc2)nn1,54.4*,23.8,0.2,-86.1,-6.6,-2.8
O=C(c1ccco1)N1CCN(C(=O)N2c3ccccc3Sc3ccccc32)CC1,54.3*,/,0.0,/,/,-59.8
C[C@H](CO)N1C[C@H](C)[C@H](CN(C)CC2CCOCC2)Oc2ncc(-c3cccc(F)c3)cc2C1=O,-2.3,6.8,-0.3,6.5[16.7 µM],/,6.7
SMILES,EWS-Fli block,PAX8 inh HTS,FGF22 binding,Env fusion inh,FN deposit inh,PGC1a acetyl inh
Cc1cc(C)c(S(=O)(=O)N2CCCCC2)cc1N(C)S(=O)(=O)c1ccc(Cl)cc1,/,22.6,/,95.4*,-11.7,7.4
O=C(CCNS(=O)(=O)c1ccccc1)N1CCCCCC1,/,-50.6,-0.1,-7.9,2.2,-3.5
CC(C)(C)NC(=O)C(c1cccs1)N(Cc1ccco1)C(=O)c1csnn1 (stereo unspecified),2.7,-4.9,-0.3,9.7,2.8,/
C[C@@H]1CN([C@@H](C)CO)C(=O)c2cc(C#Cc3ccccc3F)cnc2O[C@H]1CN(C)C(=O)C1CCC1,-1.1,3.5,-0.4,/,/,11.1
Cc1ccc(S(=O)(=O)N(C)C)cc1NC(=O)COc1ccccc1C(=O)Nc1ccccc1,11.2,13.1,0.6,74.0*,1.6,/
CCOc1ccc(NC(=O)Nc2cccc(C(=O)O)c2)cc1,90.8*,99.4*,0.2,63.5*,-8.6,4.9
CCCn1c(N)c(C(=O)CSc2nnc(C3CC3)n2C2CC2)c(=O)[nH]c1=O,-3.3,-0.2,43.0*,24.3,7.6,/
CC=Cc1ccc2n(c1=O)C[C@@H]1[C@@H](CO)[C@H](C(=O)N3CCc4ccccc4C3)[C@H]2N1Cc1cocn1 (mixture of isomers),6.6,5.9,0.3,/,-8.4,-7.1
C[C@@H]1CCCCO[C@@H](CN(C)S(=O)(=O)c2cccs2)[C@H](C)CN([C@@H](C)CO)C(=O)c2cc(NS(=O)(=O)c3ccc(Cl)cc3)ccc2O1,-1.7,70.5*,-0.6,10.8[16.7 µM],-6.3,-13.3
C[C@H](O)C#Cc1ccc2c(c1)O[C@@H](CN(C)Cc1ccc(-c3ccccc3)cc1)[C@H](C)CN([C@H](C)CO)S2(=O)=O,-6.4,94.0*,0.0,/,/,6.5
CCC(=O)N1C[C@@H](O)COC[C@@H]2O[C@H](CC(=O)NC)CC[C@H]21,-1.6,-8.3,0.0,-15.2[16.7 µM],-0.9,-2.7
CCCCCn1c2c(c(=N)c3ccccc31)CCC2,22.2,66.7*,0.0,18.9,8.0,1.5
COc1cccc(C(=O)NCCSc2c(C)[nH]c3ccccc23)c1OC,12.2,22.5,-0.1,3.8,-13.0,5.2
CNC[C@H]1Oc2c(NC(=O)C3CCOCC3)cccc2C(=O)N([C@@H](C)CO)C[C@@H]1C,6.2,-0.6,0.2,13.5[16.7 µM],0.4,0.3
N#C/C(=C/c1ccc(-c2ccccc2)o1)c1nc(-c2cccs2)cs1,83.0*,17.0,0.1,2.6,/,/
